This is an account of results in ChEMBL document CHEMBL1142073, “Synergistic activity of R207910 combined with pyrazinamide against murine tuberculosis” (2007).

Experiment [1] concerns Mycobacterium tuberculosis. Nature of the experiment: Reduction of lung lesions in Mycobacterium tuberculosis H37Rv infected Swiss mouse at 25 mg/kg, po for 5 days/week after 1 month. The class given is functional, organism-based. The arrangement: dose 25 mg/kg.
The test system of experiment [2] is Mycobacterium tuberculosis. Description: Reduction of bacterial counts in Mycobacterium tuberculosis H37Rv infected Swiss mouse lung at 25 mg/kg, po for 5 days/week after 1 month. The class given is functional. The gist of the method: (§1)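 Female 4-week-old Swiss mice were infected in the tail vein with about 2 10 6 CFU of H37Rv, grown in Dubos broth for 7 days at 37 C. Gavage started 2 weeks post-infection, 5 days/week, with rifampin given 1 h before other drugs. Lung homogenates were plated for CFU; some groups had both lungs cultured undiluted. Mann-Whitney U test.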

The test system of experiment [3] is Mycobacterium tuberculosis. Nature of the experiment: Reduction of lung lesions in Mycobacterium tuberculosis H37Rv infected Swiss mouse at 25 mg/kg, po for 5 days/week after 2 months. The experiment is classed as functional, organism-based. The arrangement: dose 25 mg/kg.
Experiment [4] has as its system Mycobacterium tuberculosis. Description: Reduction of bacterial counts in Mycobacterium tuberculosis H37Rv infected Swiss mouse lung at 25 mg/kg, po for 5 days/week after 2 months. The experiment is classed as functional. The method, boiled down:
as §1

The test system of experiment [5] is Mycobacterium tuberculosis. Description: Reduction of bacterial counts in Mycobacterium tuberculosis H37Rv infected Swiss mouse lung at 100 mg/kg, po for 5 days/week after 2 months. The experiment is classed as functional. The method, boiled down:
as §1

Experiment [6] concerns Mycobacterium tuberculosis. Description: Reduction of lung lesions in Mycobacterium tuberculosis H37Rv infected Swiss mouse at 100 mg/kg, po for 5 days/week after 2 months. The class given is functional, organism-based. The arrangement: dose 100 mg/kg.
For experiment [7], the system named is Mycobacterium tuberculosis. Description: Reduction of bacterial counts in Mycobacterium tuberculosis H37Rv infected Swiss mouse lung at 100 mg/kg, po for 5 days/week after 1 month. The class given is functional. The method, boiled down:
as §1

Experiment [8] has as its system Mycobacterium tuberculosis. Nature of the experiment: Reduction of bacterial counts in Mycobacterium tuberculosis H37Rv infected Swiss mouse lung at 150 mg/kg, po for 5 days/week after 1 month. The class given is functional. The gist of the method: as §1
In experiment [9] the test system is Mycobacterium tuberculosis. Description: Reduction of bacterial counts in Mycobacterium tuberculosis H37Rv infected Swiss mouse lung at 150 mg/kg, po for 5 days/week after 2 months. The experiment is classed as functional. The gist of the method: as §1
In experiment [10] the test system is Mycobacterium tuberculosis. Nature of the experiment: Reduction of lung lesions in Mycobacterium tuberculosis H37Rv infected Swiss mouse at 150 mg/kg, po for 5 days/week after 2 months. The arrangement: dose 150 mg/kg. The class given is functional, organism-based.
Experiment [11] has as its system Mycobacterium tuberculosis. Description: Reduction of bacterial counts in Mycobacterium tuberculosis H37Rv infected Swiss mouse lung at 10 mg/kg, po for 5 days/week after 1 month. The experiment is classed as functional. The method, boiled down:
as §1

Experiment [12] concerns Mycobacterium tuberculosis. Description: Reduction of lung lesions in Mycobacterium tuberculosis H37Rv infected Swiss mouse at 10 mg/kg, po for 5 days/week after 2 months. The experiment is classed as functional, organism-based. The arrangement: dose 10 mg/kg.
Experiment [13] has as its system Mycobacterium tuberculosis. Nature of the experiment: Reduction of bacterial counts in Mycobacterium tuberculosis H37Rv infected Swiss mouse lung at 10 mg/kg, po for 5 days/week after 2 months. The class given is functional. The method, boiled down:
as §1

Calls of active or inactive are those of the source. The rule behind the calls is not given here.

As to `COc1nc2ccc(Br)cc2cc1[C@@H](c1ccccc1)[C@@](O)(CCN(C)C)c1cccc2ccccc12` [BEDAQUILINE], the result in [1] and in experiment [3] was Active. The values for the Log10 cfu in experiment [2] and in experiment [4] were 4.1 and 2.3, respectively.
For the compound `NNC(=O)c1ccncc1` [ISONIAZID], the Log10 cfu came to 4.9 in experiment [2] and 4.7 in experiment [4]. In addition, the result in experiment [3] was Active.
Regarding `COc1c(N2C[C@@H]3CCCN[C@@H]3C2)c(F)cc2c(=O)c(C(=O)O)cn(C3CC3)c12` [MOXIFLOXACIN], the figures for the Log10 cfu in experiment [5] and in experiment [7] were 4.3 and 5.5, respectively. Further, in experiment [6], the outcome was Active.
Turning to `NC(=O)c1cnccn1` [PYRAZINAMIDE], the Log10 cfu in [8] is given as 6.2; in [9], 6.4. For the same compound, in experiment [10], the result was inactive.
Consider `CO[C@H]1/C=C/O[C@@]2(C)Oc3c(C)c(O)c4c(O)c(c(/C=N/N5CCN(C)CC5)c(O)c4c3C2=O)NC(=O)/C(C)=C\C=C\[C@H](C)[C@H](O)[C@@H](C)[C@@H](O)[C@@H](C)[C@H](OC(C)=O)[C@@H]1C` [RIFAMPIN], for which the Log10 cfu in [11] was 6; in experiment [13], 4.1. The outcome in experiment [12] was Active.
